Assays:
[1] = tested on: P. falciparum W2 parasites; assay: P. falciparum replication assay; type: cell-based, Plasmodium falciparum; conditions: for EC50: Plasmodium falciparum, W2, 72 h, read-out: EC50 parasite growth inhibition; for effect of isopentenyl pyrophosphate (IPP) on potency: 72 h growth assays in presence and absence of IPP
Summary of the method: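 Synchronized ring-stage W2 parasites in human erythrocytes, at 1% parasitemia and 0.5% hematocrit, exposed to test compound for 72 h. Cultures fixed in 1% paraformaldehyde (final) for 30 min at room temperature, then stained overnight at 4°C with 50 nM YOYO-1. Infected (YOYO-1-positive) versus uninfected cells counted by flow cytometry.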

recombinant PfMAGLLP = recombinant PfMAGLLP (Plasmodium falciparum, UniProt Q8IJ22); assay: Fluorogenic substrate assay with rPfMAGLLP; type: biochemical; conditions: for inhibition at 1 µM: read-out: inhibition of esterase activity of PfMAGLLP; for inhibition of esterase activity of PfMAGLLP: 1 μM compound
[2] = tested on: Sal A-selected clones and parental Dd2_Polδ line; assay: IC50 determination for Sal A-selected clones; type: cell-based, Plasmodium falciparum; conditions: versus parental Dd2_Polδ
[3] = tested on: parasites expressing PfATP4 fused to GFP; assay: Imaging of PfATP4-GFP parasites; type: cell-based, Plasmodium falciparum; conditions: 18 h treatment from 24-30 hpi; 2 μM Sal A or 6 μM Orlistat
[4] = tested on: Dd2 parasites overexpressing PfMAGLLP or other putative Sal A targets; assay: Dose-response assays with parasites overexpressing putative Sal A targets; type: cell-based, Plasmodium falciparum
[5] = tested on: T. gondii depalmitoylase PPT1 (TgPPT1); assay: FP-Rho labeling competition in T. gondii parasites; type: cell-based, Toxoplasma gondii; conditions: WT (Δku80) and ΔPPT1 parasites
[6] = molecular target: human depalmitoylase APT1 (Homo sapiens, UniProt O75608); assay: FP-Rho labeling competition in HEK293T cells, APT1; type: cell-based
human depalmitoylase APT1, sequence (O75608 whole entry): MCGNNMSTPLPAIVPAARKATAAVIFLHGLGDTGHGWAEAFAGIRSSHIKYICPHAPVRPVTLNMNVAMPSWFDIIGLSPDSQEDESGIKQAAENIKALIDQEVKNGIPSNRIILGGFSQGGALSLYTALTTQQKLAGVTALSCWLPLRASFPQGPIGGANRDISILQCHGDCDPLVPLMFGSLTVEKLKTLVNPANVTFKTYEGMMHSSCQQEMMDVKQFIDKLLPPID

[7] = tested on: Pf lines expressing WT-GFP or S179T-GFP PfPARE; assay: Sal A sensitivity of parasites expressing WT or S179T PfPARE-GFP; type: cell-based, Plasmodium falciparum; conditions: WT-GFP versus S179T-GFP
[8] = molecular target: human depalmitoylase APT2 (Homo sapiens, UniProt O95372); assay: FP-Rho labeling competition in HEK293T cells, APT2; type: cell-based
human depalmitoylase APT2, sequence (O95372 whole entry): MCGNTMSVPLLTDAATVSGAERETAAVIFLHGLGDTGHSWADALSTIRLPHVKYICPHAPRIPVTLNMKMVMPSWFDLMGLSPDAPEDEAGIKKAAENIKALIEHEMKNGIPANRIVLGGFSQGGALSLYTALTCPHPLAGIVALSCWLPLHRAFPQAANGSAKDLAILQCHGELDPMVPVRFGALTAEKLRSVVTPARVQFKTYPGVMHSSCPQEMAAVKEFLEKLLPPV
Summary of the method: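 Lysates of treated HEK293T cells, clarified at 4°C and quantified by BCA; 50 μg lysate labeled with 1 μM FP-Rho for 1 h at 37°C. Reactions quenched in reducing SDS sample buffer, resolved by SDS-PAGE, and gel fluorescence scanned (532-nm laser, 610-nm filter).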

[9] = tested on: a variety of mammalian cell lines; conditions: ref Schulze et al., 2015; cited from earlier work
[10] = tested on: serine hydrolases in Plasmodium falciparum parasites; assay: FP-Rho labeling competition in whole Pf parasites; type: cell-based; conditions: 1 μM Sal A
Summary of the method: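 P. falciparum cultures (ring/trophozoite, 13% parasitemia) treated with DMSO or test compound for 3 h at 37°C. 50 μg clarified lysate labeled with 1 μM FP-Rho for 1 h at 37°C; SDS-PAGE with in-gel fluorescence scan.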

## O=C(OC(C(F)(F)F)C(F)(F)F)N1CCN(C(c2ccc(Cl)cc2)c2ccc(Cl)cc2)CC1 [JW651]
[1]
  EC50: 0.839 µM
[1]; W2 parasites
  decrease in potency against parasites as compared with Sal A: 16 fold
Recombinant PfMAGLLP
  potency against recombinant PfMAGLLP relative to Sal A: virtually identical potency as Sal A
  inhibition at 1 µM: > 90%
[2]
  cross-resistance of Sal A-selected clones: no cross-resistance

## O=C(Oc1ccc([N+](=O)[O-])cc1)N1CCC(C(O)(c2ccc3c(c2)OCO3)c2ccc3c(c2)OCO3)CC1 [JZL 184]
Recombinant PfMAGLLP
  inhibition of esterase activity of PfMAGLLP: 25%

## O=C(OC(C(F)(F)F)C(F)(F)F)N1CCC(C(O)(c2ccc3c(c2)OCO3)c2ccc3c(c2)OCO3)CC1 [KML29]
Recombinant PfMAGLLP
  IC50: 0.163 µM
  inhibition at 1 µM: > 90%

## O=C(ON1C(=O)CCC1=O)N1CCN(C(c2ccc(Cl)cc2)c2ccc(Cl)cc2)CC1 [MJN110]
Recombinant PfMAGLLP
  inhibition of esterase activity of PfMAGLLP: more than 90%

## CCCCCCCCCCC[C@@H](C[C@@H]1OC(=O)[C@H]1CCCCCC)OC(=O)[C@H](CC(C)C)NC=O [Orlistat]
[1]
  EC50: 0.28 µM
[3]
  plasma membrane phenotype of schizonts: disorganized plasma membranes that failed to properly surround the merozoites
Recombinant PfMAGLLP
  potency against recombinant PfMAGLLP relative to Sal A: equipotent to Sal A
[2]
  cross-resistance of Sal A-selected clones: No significant cross-resistance

## Salinipostin A [Sal A]
[4]; exogenous overexpression
  shift in EC50 in parasites overexpressing PF3D7_0808500 or PF3D7_0818600: no shift in EC50
[4]; exogenously transfected plasmid
  shift in EC50 in parasites overexpressing PfMAGLLP versus WT: no apparent shift
[1]
  effect of isopentenyl pyrophosphate (IPP) on potency: unaffected by IPP
[3]
  plasma membrane phenotype of schizonts: disorganized plasma membranes that failed to properly surround the merozoites
[5]
  competition with FP-Rho for labeling of TgPPT1: able to compete with FP-Rho for labeling of TgPPT1
[6]
  inhibition of APT1 (FP-Rho competition): inhibits the human depalmitoylases APT1 and APT2 in a dose-dependent manner
[7]
  sensitivity of parasites expressing WT or catalytically dead PfPARE: equally sensitive
[8]
  inhibition of APT2 (FP-Rho competition): inhibits the human depalmitoylases APT1 and APT2 in a dose-dependent manner
  relative potency APT2 versus APT1: increased potency against APT2 over APT1
[9]
  selectivity index over a variety of mammalian cell lines: > 1,000
[10]
  inhibition of FP-Rho labeling of hydrolases in whole Pf parasites: Several hydrolases were inhibited

## Salinipostin alkyne [Sal alk]
[1]
  effect of isopentenyl pyrophosphate (IPP) on potency: unaffected by IPP
[1]; Pf parasites, Figure S1
  potency against Pf parasites compared with parent natural product: retained full potency

Source: article PMC8027986 (Cell chemical biology, 2020)
